Assay results taken from ChEMBL document CHEMBL4808163, “Benzothiazolyl and Benzoxazolyl Hydrazones Function as Zinc Metallochaperones to Reactivate Mutant p53” (J Med Chem, 2021).
The source made the active and inactive calls. No cut-off for these calls is given here.

What was measured:
[1] = Binding affinity to Zn(II)+ incubated for 60 mins using FluoZin-3 by fuorescence assay
NCI-H1299 [2] = assay: Induction of ROS production in human H1299 cells at 0.75 uM incubated for 24 hrs by CellRox green based fluorescence flow cytometry relative to ZMC1; assay type: functional
[3] = Induction of Zinc-dependent p53 R175H mutant refolding by assessing wild type conformation
Method in brief: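 Cells grown on coverslips and treated, fixed in 4% paraformaldehyde 10 min, permeabilized in 0.5% Triton X-100 5 min. Stained overnight with conformation-specific antibodies PAB1620 (1:50, wild-type fold) and PAB240 (1:400, misfolded/unfolded), then goat anti-mouse IgG secondary for 40 min.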

Mu-type opioid receptor = Mu-type opioid receptor (Homo sapiens, UniProt P35372); assay: Displacement of [3H]DAMGO from human recombinant mu receptor at 10 uM after 120 mins by scintillation counting analysis relative to control; conditions: probe [3H]DAMGO
hERG (KCNH2) = hERG (KCNH2) (Homo sapiens, UniProt Q12809); assay: Displacement of [3H]-dofetilide from human recombinant ERG at 10 uM relative to control; conditions: probe [3H]-dofetilide
[4] = biological target: 5-hydroxytryptamine receptor 2A (Homo sapiens, UniProt P28223); assay: Displacement of [125I]+/-DOI from human recombinant 5-HT2A receptor at 10 uM after 60 mins by scintillation counting analysis relative to control; conditions: recombinant human 5-HT2A receptor, probe [125I]+/-DOI
Sodium channel site 2 = assay: Displacement of [3H]batrachotoxinin from rat Sodium channel site 2 at 10 uM incubated for 60 mins by radiometric scintillation analysis relative to control; conditions: rat sodium channel site 2, probe [3H]batrachotoxinin
[5] = biological target: Sodium-dependent noradrenaline transporter (Homo sapiens, UniProt P23975); assay: Displacement of [3H]nisoxetine from recombinant human norepinephrine transporter at 10 uM incubated for 120 mins by radiometric scintillation analysis relative to control; assay type: ADME; conditions: probe [3H]nisoxetine
TOV112D [6] = assay: Anticancer activity against human TOV112D cells harbouring p53 R175H mutant xenografted NCr nu/nu mouse assessed as tumor growth inhibition at 5.73 mg/kg, ip relative to control; assay type: functional; conditions: read-out: TGI
Method in brief: (§1)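 Tumors (five per group) were grown to 50 mm³, then the compound was given ip daily. Dimensions were measured every other day, with volume = L × W² × π/6. Significance was tested by Student's t test.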

TOV112D [7] = assay: Growth inhibition of human TOV112D cells harbouring p53 R175H mutant incubated for 3 days by MTS assay; assay type: functional, cell-based; conditions: 72 h
NCI-H460 = assay: Cytotoxicity against human NCI-H460 cells harbouring p53 wild type; assay type: functional, cell-based
Method in brief: (§2)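 5000 cells/well seeded; serial compound dilutions added next day at about 50% confluence. Growth read by MTS or Calcein AM after 3 days. Three independent experiments, each in triplicate; significance by Student's t test.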

NCI-H1299 [8] = assay: Cytotoxicity against p53-null human H1299 cells; assay type: functional, cell-based; method in brief: as §2
[9] = Toxicity in NCr nu/nu mouse assessed as change in body weight loss up to 30 mg/kg, ip; assay type: organism-based; conditions: in vivo
Method in brief: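 NCr nu/nu mice, 8–12 weeks old, 5 per dose, given a single intraperitoneal injection for acute maximum tolerated dose testing. Health, behavior and body weight monitored afterward.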

TOV112D [10] = assay: Anticancer activity against human TOV112D cells harbouring p53 R175H mutant xenografted NCr nu/nu mouse assessed as tumor growth inhibition at 5 mg/kg, ip relative to control; assay type: functional; conditions: read-out: TGI; method in brief: as §1
MDA-MB-468 = assay: Anticancer activity against human MDA-MB-468 cells harbouring p53 R273H mutant xenografted NCr nu/nu mouse assessed as tumor growth inhibition at 5.73 mg/kg, ip relative to control; assay type: functional, organism-based
Method in brief: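 MDA-MB-468 xenografts (6 × 10⁶ cells/site) in NCr nu/nu nude mice, five tumors per group, grown to 50 mm³, then dosed ip daily. Tumor length and width measured every other day; volume = L × W² × π/6. Growth versus control compared by Student's t test.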

[11] = Binding affinity to Cu(II)+ using CuSO4
[12] = Growth inhibition of human TOV112D cells harbouring p53 R175H mutant incubated for 3 days combination with 5 Gy radiation by MTS assay; assay type: functional, cell-based; conditions: TOV-112D, 72 h
Method in brief: (§3)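 5000 cells per well seeded to reach 50% confluence the next day, then given serial dilutions of compound; line 1 cells also received 5 Gy γ-irradiation, line 2 cells also received etoposide (level not stated). Growth read by MTS or Calcein AM after 3 days (72 h). EC50 taken from dilution curve; three independent experiments, each in triplicate, Student's t test.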

[13] = Growth inhibition of human TOV112D cells harbouring p53 R175H mutant incubated for 3 days combination with etoposide by MTS assay; assay type: functional, cell-based; conditions: TOV-112D, 72 h; method in brief: as §3
[14] = Stability in simulated gastric fluid assessed as parent compound remaining measured after 6 hrs at room temperature; assay type: ADME; conditions: read-out: Stabilty
Method in brief: (§4)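 Incubation in simulated gastric fluid (pH 1–2) at room temperature (~23 °C) or 37 °C. Parent compound remaining quantified by HPLC at 220 and 254 nm, with peak identity confirmed by LC–MS.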

[15] = Stability in simulated gastric fluid assessed as parent compound remaining measured at 37 degC; assay type: ADME; conditions: simulated gi fluid; method in brief: as §4
[16] = Apparent permeability in human Caco-2 cells at 5 uM measured up to 90 mins by LC-MS/MS analysis; assay type: ADME, cell-based
[17] = Toxicity in mouse assessed as maximum tolerated dose; conditions: in vivo
Method in brief: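 Acute single-dose test in NCr nu/nu nude mice aged 8–12 weeks, 5 mice per dose. One intraperitoneal injection was given, then health, behaviour and body weight were monitored.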

[18] = Stability in simulated gastric fluid assessed as parent compound remaining measured after 7 hrs at room temperature; assay type: ADME; conditions: read-out: Stabilty; method in brief: as §4
[19] = Binding affinity to Zn(II)+ incubated for 60 mins using RhodZin-3 by fuorescence assay

Sequence of Sodium-dependent noradrenaline transporter (P23975 whole entry): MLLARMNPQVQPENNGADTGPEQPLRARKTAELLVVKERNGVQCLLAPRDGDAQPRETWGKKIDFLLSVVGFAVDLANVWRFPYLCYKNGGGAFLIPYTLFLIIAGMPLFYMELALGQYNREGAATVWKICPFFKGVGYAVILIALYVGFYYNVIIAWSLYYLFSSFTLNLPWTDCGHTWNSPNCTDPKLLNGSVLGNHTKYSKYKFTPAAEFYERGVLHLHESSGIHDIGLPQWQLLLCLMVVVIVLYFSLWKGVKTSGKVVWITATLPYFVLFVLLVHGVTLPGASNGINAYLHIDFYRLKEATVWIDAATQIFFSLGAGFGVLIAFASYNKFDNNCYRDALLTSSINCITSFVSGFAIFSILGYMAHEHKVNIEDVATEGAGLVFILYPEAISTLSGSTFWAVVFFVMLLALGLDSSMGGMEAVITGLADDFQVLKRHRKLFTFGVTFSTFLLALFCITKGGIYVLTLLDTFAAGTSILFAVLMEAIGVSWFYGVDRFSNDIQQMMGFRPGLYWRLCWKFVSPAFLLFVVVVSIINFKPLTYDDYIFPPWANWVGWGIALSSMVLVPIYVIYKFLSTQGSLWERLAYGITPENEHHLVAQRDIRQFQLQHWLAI
Sequence of Mu-type opioid receptor (P35372 whole entry): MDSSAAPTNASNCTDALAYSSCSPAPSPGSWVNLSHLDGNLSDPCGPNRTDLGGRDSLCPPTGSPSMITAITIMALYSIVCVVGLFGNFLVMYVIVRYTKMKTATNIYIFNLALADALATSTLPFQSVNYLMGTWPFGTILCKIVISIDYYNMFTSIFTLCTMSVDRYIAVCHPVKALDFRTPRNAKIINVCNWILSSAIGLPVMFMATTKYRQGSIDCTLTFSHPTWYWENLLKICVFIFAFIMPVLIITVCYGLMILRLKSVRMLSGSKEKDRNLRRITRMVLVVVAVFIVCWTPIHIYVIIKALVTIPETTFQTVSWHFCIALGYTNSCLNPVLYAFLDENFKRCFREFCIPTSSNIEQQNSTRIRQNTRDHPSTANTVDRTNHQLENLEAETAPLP
Sequence of 5-hydroxytryptamine receptor 2A (P28223 whole entry): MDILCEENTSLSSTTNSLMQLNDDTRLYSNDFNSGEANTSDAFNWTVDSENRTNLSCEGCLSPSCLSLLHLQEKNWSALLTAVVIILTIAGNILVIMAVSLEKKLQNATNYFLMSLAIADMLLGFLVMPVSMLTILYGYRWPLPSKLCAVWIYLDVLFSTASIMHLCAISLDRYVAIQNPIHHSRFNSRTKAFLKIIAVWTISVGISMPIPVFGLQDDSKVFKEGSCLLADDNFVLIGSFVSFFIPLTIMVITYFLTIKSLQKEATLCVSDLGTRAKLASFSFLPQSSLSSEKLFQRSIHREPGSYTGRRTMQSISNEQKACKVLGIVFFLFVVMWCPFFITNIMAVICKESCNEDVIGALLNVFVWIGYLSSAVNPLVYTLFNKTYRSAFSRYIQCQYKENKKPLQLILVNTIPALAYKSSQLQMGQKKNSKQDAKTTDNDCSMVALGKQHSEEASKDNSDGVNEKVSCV
Sequence of hERG (KCNH2) (Q12809 whole entry): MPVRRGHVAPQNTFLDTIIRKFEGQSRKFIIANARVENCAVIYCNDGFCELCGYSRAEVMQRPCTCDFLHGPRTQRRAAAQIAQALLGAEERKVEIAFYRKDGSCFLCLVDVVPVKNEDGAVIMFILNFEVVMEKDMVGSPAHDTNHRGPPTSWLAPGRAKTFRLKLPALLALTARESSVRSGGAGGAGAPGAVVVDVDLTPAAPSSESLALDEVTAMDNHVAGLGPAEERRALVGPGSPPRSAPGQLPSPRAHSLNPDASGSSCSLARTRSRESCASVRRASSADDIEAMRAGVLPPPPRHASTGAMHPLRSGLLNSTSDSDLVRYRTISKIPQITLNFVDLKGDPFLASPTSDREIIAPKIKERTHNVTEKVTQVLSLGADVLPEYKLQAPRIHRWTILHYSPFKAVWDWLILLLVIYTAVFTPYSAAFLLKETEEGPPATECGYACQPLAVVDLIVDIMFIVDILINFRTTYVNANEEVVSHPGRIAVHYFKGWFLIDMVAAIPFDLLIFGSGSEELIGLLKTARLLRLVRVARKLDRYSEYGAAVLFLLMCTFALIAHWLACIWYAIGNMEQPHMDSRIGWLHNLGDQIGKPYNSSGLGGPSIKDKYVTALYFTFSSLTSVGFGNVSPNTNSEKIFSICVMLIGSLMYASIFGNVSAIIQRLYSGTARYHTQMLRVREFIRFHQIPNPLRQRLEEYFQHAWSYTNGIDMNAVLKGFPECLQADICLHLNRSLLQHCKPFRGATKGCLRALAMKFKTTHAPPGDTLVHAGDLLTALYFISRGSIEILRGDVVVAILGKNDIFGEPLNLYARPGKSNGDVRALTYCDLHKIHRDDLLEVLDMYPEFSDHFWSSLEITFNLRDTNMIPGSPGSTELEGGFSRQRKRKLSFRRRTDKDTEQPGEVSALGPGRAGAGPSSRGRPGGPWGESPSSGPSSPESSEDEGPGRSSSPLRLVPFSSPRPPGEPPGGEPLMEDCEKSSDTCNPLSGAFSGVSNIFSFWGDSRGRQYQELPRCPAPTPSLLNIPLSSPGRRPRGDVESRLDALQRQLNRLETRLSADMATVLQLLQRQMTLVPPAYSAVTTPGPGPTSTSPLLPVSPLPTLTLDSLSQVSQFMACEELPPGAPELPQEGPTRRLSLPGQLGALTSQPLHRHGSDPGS

Row | SMILES | Kd [1] [nM] | Ratio (NCI-H1299 [2]) | Activity [3] | inhibition at 10 µM (hERG (KCNH2)) [%] | inhibition at 1 h, 10 µM [4] [%] | inhibition at 1 h, 10 µM (Sodium channel site 2) [%] | inhibition at 2 h, 10 µM [5] [%] | EC50 (TOV112D [7]) [nM] | further results
1 | C/C(=N\Nc1nc2ccccc2s1)c1ncccn1 | 79 | 1.2 | inactive | -2 | 3 | 2 | 84 |  | inhibition at 2 h, 10 µM (Mu-type opioid receptor): 4%
2 | C/C(=N\Nc1nc2ccccc2n1CCN1CCCC1)c1ccccn1 | 22 |  | Active | 88 | 96 | 101 | 101 |  | inhibition in vivo at 5.73 mg/kg (TOV112D [6]): 47%
3 | C/C(=N\NC(=S)N1CCC1)c1cc(N(C)C)ccn1 |  |  | inactive |  |  |  |  | 8 | 
4 | COC/C(=N\Nc1nc2ccccc2s1)c1ccccn1 | 197 | 0.9 | Active |  |  |  |  |  | 
5 | C/C(=N\Nc1nc2ccccc2s1)c1ccccn1 |  |  | Active | 19 | 96 | 101 | 101 | 55 | Activity (NCI-H460): inactive; Activity (NCI-H1299 [8]): inactive; inhibition at 2 h, 10 µM (Mu-type opioid receptor): 13%; Activity [9]: Non-Toxic; inhibition in vivo at 5 mg/kg (TOV112D [10]): 72%; TGI (MDA-MB-468): inactive
6 | C/C(=N\Nc1nc2ccccc2n1CCN1CCC(F)(F)C1)c1ccccn1 | 26 |  | Active | 101 | 92 |  | -1 | 151 | Kd [11]: 0.001 pM; EC50 [12]: 180 nM; EC50 [13]: 120 nM; remaining at 6 h [14]: > 92%; Stabilty [15]: > 82%
7 | C/C(=N\Nc1nc2ccccc2n1C)c1ncccn1 | 54 | 1.6 | inactive | 77 | 11 | 12 | -2 |  | inhibition at 2 h, 10 µM (Mu-type opioid receptor): 41%
8 | C/C(=N\NC(=S)N1CCC1)c1ccccn1 |  |  | Active |  |  |  |  |  | Papp at […], 5 µM [16]: 4.4 ×10⁻⁶ cm/s; MTD [17]: 5 mg/kg; inhibition in vivo at 5.73 mg/kg (TOV112D [6]): 63%; remaining at 7 h [18]: 22%
9 | C/C(=N\NC(=O)N1CCC1)c1ccccn1 |  |  | inactive |  |  |  |  | > 10000 | 
10 | C/C(=N\NC(=S)N1CCC1)c1ccccc1 |  | 0.9 | inactive |  |  |  |  |  | Kd [19]: Not Active
11 | C/C(=N\Nc1ccc2ccccc2n1)c1ccccn1 |  |  | Active |  |  |  |  | 141 | 
12 | C/C(=N\Nc1nc2ccccc2n1CCN1CCOCC1)c1ccccn1 | 71 |  | Active | 76 | 100 | 50 | -7 | 51 | inhibition in vivo at 5.73 mg/kg (TOV112D [6]): 59%
13 | C/C(=N\Nc1nc2ccccc2n1C)c1ccccn1 |  |  | Active | 86 | 46 | 7 | 61 | 4 | inhibition at 2 h, 10 µM (Mu-type opioid receptor): 48%
14 | C/C(=N\Nc1nc2ccccc2s1)c1cc(OCCN2CCN(C)CC2)ccn1 | 20 | 0.9 | inactive |  |  |  |  |  | 
15 | CS/C(=N\N=C(/C)c1ccccn1)N1CCC1 |  |  | inactive |  |  |  |  |  | Kd [19]: Not Active
